Reference: ChEMBL document CHEMBL1275347, “New fluoro derivatives of the pyrazolo[5,1-c][1,2,4]benzotriazine 5-oxide system: evaluation of fluorine binding properties in the benzodiazepine site on γ-aminobutyrric acid type A (GABA(A)) receptor. Design, synthesis, biological, and molecular modeling investigation” (J Med Chem, 2010)
The source made the active and inactive calls. The calls are words filed in the database; no cut-off is given here.

Assays:
[1] = Displacement of [3H]Ro15-1788 from GABA(A) receptor benzodiazepine site in bovine brain membrane; type: cell membranes, Bos taurus
Procedure, shortened: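 Bovine cerebral cortex membranes were diluted in 50 mM Tris-citrate pH 7.4 and used for [3H]Ro15-1788 displacement, with at least six test concentrations. Five experiments were run in triplicate. IC50 came from iterative curve fitting and Ki from Cheng-Prusoff, reported as mean ± SEM. Ki was derived only where inhibition at 10 μM exceeded 80%.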

Mus musculus [2] = assay: Toxicity in CD1 albino mouse assessed as myorelaxant activity over 35 mins at 10 mg/kg, po by grip-strength meter assay; type: organism-based; design: dose 10 mg/kg, route oral; settings: in vivo
Procedure, shortened: (§1)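 Grip-strength meter test in male CD-1 mice given compound po in 1% CMC 30 min before testing. Grip force was read in g at 35 min. Values are mean ± SEM.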

Mus musculus [3] = assay: Effect on learning and memory process in CD1 albino mouse assessed as improvement in retention latency at 3 mg/kg, po after 24 hrs by passive avoidance test; type: functional, organism-based; design: dose 3 mg/kg
Procedure, shortened: (§2)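 Passive avoidance test in male CD-1 mice. Compounds were given po 30 min before training, and retention latency was tested 24 h later. n = 9-11 per group, mean ± SEM.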

Mus musculus [4] = assay: Toxicity in CD1 albino mouse assessed as number of falls from rod over 30 seconds at 30 mg/kg, po after 25 mins of drug administration by rotarod test; type: organism-based; design: dose 30 mg/kg, route oral; settings: in vivo
Procedure, shortened: (§3)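 Rota-rod test in male CD-1 mice dosed po in 1% CMC. Falls from the rod were counted over 30 s, 25 min after dosing. Methods give the rod speed as 24 rpm; the table gives 16 rpm. Values are mean ± SEM.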

Mus musculus [5] = assay: Anticonvulsant activity in CD1 albino mouse assessed as protection against pentylenetetrazole-induced shock and convulsion at 10 mg/kg, ip treated after 30 mins of pentylenetetrazole measured for 30 mins; type: functional; settings: route intraperitoneal
Mus musculus [6] = assay: Toxicity in CD1 albino mouse at 10 mg/kg, po in presence of 100 mg/kg, po flumazenil; type: organism-based; settings: in vivo
Mus musculus [7] = assay: Toxicity in CD1 albino mouse assessed as myorelaxant activity over 35 mins at 30 mg/kg, po by grip-strength meter assay; type: organism-based; design: dose 30 mg/kg, route oral; settings: in vivo; procedure, shortened: as §1
Mus musculus [8] = assay: Anxiolytic activity in CD1 albino mouse at 10 mg/kg, po by light/dark box test; type: functional, organism-based; design: dose 10 mg/kg
Procedure, shortened: (§4)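 Male CD-1 mice dosed po in 1% CMC 30 min before the light-dark box test. Each mouse was placed in the centre of the lit area facing away from the dark side and explored for 5 min. Transfers between compartments and time spent in the light were scored. n = 9-10 per group, mean ± SEM.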

Mus musculus [9] = assay: Effect on learning and memory process in CD1 albino mouse assessed as improvement in retention latency at 10 mg/kg, po after 24 hrs by passive avoidance test; type: functional, organism-based; design: dose 10 mg/kg; procedure, shortened: as §2
Mus musculus [10] = assay: Anxiolytic activity in CD1 albino mouse assessed as sleeping time at 10 mg/kg, po pretreated 30 mins before test; type: functional
Procedure, shortened: (§5)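 Male CD-1 mice given compound po in 1% carboxymethylcellulose 30 min before ethanol (4 g/kg ip). Sleep time is the duration of loss of righting reflex, capped at 210 min. Values are mean ± SEM of treated mice.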

Mus musculus [11] = assay: Effect on duration of loss of righting reflex in ethanol-induced in CD1 albino mouse at 10 mg/kg, po preincubated 30 mins before ethanol challenge; type: functional, organism-based; design: dose 10 mg/kg; procedure, shortened: as §5
Mus musculus [12] = assay: Anxiolytic activity in CD1 albino mouse at 3 mg/kg, po by light/dark box test; type: functional, organism-based; design: dose 3 mg/kg; procedure, shortened: as §4
Mus musculus [13] = assay: Toxicity in CD1 albino mouse assessed as number of falls from rod over 30 seconds at 10 mg/kg, po after 25 mins of drug administration by rotarod test; type: organism-based; design: dose 10 mg/kg, route oral; settings: in vivo; procedure, shortened: as §3
Mus musculus [14] = assay: Anticonvulsant activity in CD1 albino mouse assessed as protection against pentylenetetrazole-induced shock and convulsion at 30 mg/kg, ip treated after 30 mins of pentylenetetrazole measured for 30 mins; type: functional; settings: route intraperitoneal
Mus musculus [15] = assay: Effect on duration of loss of righting reflex in ethanol-induced in CD1 albino mouse at 3 mg/kg, po preincubated 30 mins before ethanol challenge; type: functional, organism-based; design: dose 3 mg/kg; procedure, shortened: as §5
Mus musculus [16] = assay: Anxiolytic activity in CD1 albino mouse at 30 mg/kg, po by light/dark box test; type: functional, organism-based; design: dose 30 mg/kg; procedure, shortened: as §4
Mus musculus [17] = assay: Anxiolytic activity in CD1 albino mouse assessed as sleeping time at 3 mg/kg, po pretreated 30 mins before test; type: functional; procedure, shortened: as §5
Mus musculus [18] = assay: Anxiolytic activity in CD1 albino mouse at 10 mg/kg, po by light/dark box test in presence of 100 mg/kg, po flumazenil; type: functional, organism-based
Mus musculus [19] = assay: Effect on learning and memory process in CD1 albino mouse assessed as improvement in retention latency at 100 mg/kg, po after 24 hrs by passive avoidance test; type: functional, organism-based; design: dose 100 mg/kg
Procedure, shortened: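 Passive avoidance in male CD-1 mice; flumazenil suspended in 1% carboxymethylcellulose, dosed 30 min before training; retention test 24 h later, retention latency recorded. 9-11 mice per group; mean ± SEM versus control.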

Mus musculus [20] = assay: Effect on learning and memory process in CD1 albino mouse assessed as improvement in retention latency at 30 mg/kg, po after 24 hrs by passive avoidance test; type: functional, organism-based; design: dose 30 mg/kg; procedure, shortened: as §2
Bos taurus = species on record: Bos taurus; assay: Displacement of [3H]Ro15-1788 from GABA(A) receptor benzodiazepine site in bovine brain membrane at 10 uM; type: cell membranes
Procedure, shortened: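 Percent inhibition of specific [3H]Ro15-1788 binding to bovine cerebral cortex membranes in 50 mM Tris-citrate pH 7.4, measured with test compound at 10 μM.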

Mus musculus [21] = assay: Anxiolytic activity in CD1 albino mouse assessed as sleeping time at 1 mg/kg, ip pretreated 20 mins before test; type: functional; settings: route intraperitoneal
Procedure, shortened: (§6)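 Male CD-1 mice given diazepam ip (suspended in 1% carboxymethylcellulose) 20 min before test. Ethanol 4 g/kg ip injected […]; duration of loss of righting reflex taken as sleep time, capped at 210 min. Mean ± SEM; ANOVA with Scheffe post hoc test versus 1% CMC controls.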

Mus musculus [22] = assay: Anxiolytic activity in CD1 albino mouse assessed as sleeping time at 0.3 mg/kg, ip pretreated 20 mins before test; type: functional; settings: route intraperitoneal; procedure, shortened: as §6

[O-][n+]1nc2c(F)cnn2c2cc(OCc3ccco3)ccc21
Ki [1]: 129 nM

O=C(OCc1cccs1)c1cnn2c1n[n+]([O-])c1ccc(C(F)(F)F)cc12
Activity (Mus musculus [2]): 52.6 g | Activity (Mus musculus [3]): Active | Activity (Mus musculus [4]): 0.2 | Activity (Mus musculus [5]): 0% | Activity (Mus musculus [6]): Non-toxic | Activity (Mus musculus [7]): 57.9 g | Activity (Mus musculus [8]): Active | Activity (Mus musculus [9]): Active | Time (Mus musculus [10]): 40.8 s | Activity (Mus musculus [11]): inactive | Activity (Mus musculus [12]): Active | Activity (Mus musculus [13]): 0.1 | Activity (Mus musculus [14]): 0% | Activity (Mus musculus [15]): inactive | Activity (Mus musculus [16]): Active | Ki [1]: 10 nM | Time (Mus musculus [17]): 48.6 s

[O-][n+]1nc2c(F)cnn2c2cc(OCc3cccs3)ccc21
Ki [1]: 93.3 nM

CCOC(=O)c1cnn2c1n[n+]([O-])c1ccc(OC(F)F)cc12
Ki [1]: 5.75 nM

[O-][n+]1nc2c(-c3cccs3)cnn2c2cc(C(F)(F)F)ccc21
Ki [1]: 57 nM

[O-][n+]1nc2c(Cl)cnn2c2cc(C(F)(F)F)ccc21
Ki [1]: 175 nM

[O-][n+]1nc2c(I)cnn2c2cc(C(F)(F)F)ccc21
Ki [1]: 18 nM

COc1ccccc1COc1ccc2c(c1)n1ncc(F)c1n[n+]2[O-]
Ki [1]: 3.19 nM

COc1ccccc1COC(=O)c1cnn2c1n[n+]([O-])c1ccc(C(F)(F)F)cc12
Activity (Mus musculus [2]): 51.7 g | Activity (Mus musculus [4]): 0.2 | Activity (Mus musculus [5]): 0% | Activity (Mus musculus [7]): 48.5 g | Activity (Mus musculus [8]): Active | Activity (Mus musculus [18]): inactive | Activity (Mus musculus [9]): inactive | Time (Mus musculus [10]): 54.3 s | Activity (Mus musculus [11]): inactive | Activity (Mus musculus [13]): 0.2 | Activity (Mus musculus [14]): 0% | Activity (Mus musculus [15]): inactive | Ki [1]: 5.8 nM | Time (Mus musculus [17]): 36.2 s

[O-][n+]1nc2c(-c3ccsc3)cnn2c2cc(C(F)(F)F)ccc21
Ki [1]: 192 nM

FC(F)Oc1ccc2nnc3c(I)cnn3c2c1
Ki [1]: 5.01 nM

CCOC(=O)c1ncn2c1CN(C)C(=O)c1cc(F)ccc1-2
Activity (Mus musculus [19]): Active

COc1ccccc1C(=O)c1cnn2c1n[n+]([O-])c1ccc(C(F)(F)F)cc12
Ki [1]: 1540 nM

[O-][n+]1nc2c(I)cnn2c2cc(OC(F)F)ccc21
Activity (Mus musculus [20]): inactive | Activity (Mus musculus [3]): inactive | Activity (Mus musculus [5]): 0% | Activity (Mus musculus [8]): Active | Activity (Mus musculus [9]): inactive | Ki [1]: 2.47 nM

O=C(OCc1cccs1)c1cnn2c1nnc1ccc(OC(F)F)cc12
Ki [1]: 1.04 nM

C#CCOc1ccc2c(c1)n1ncc(F)c1n[n+]2[O-]
Ki [1]: 268 nM

COc1ccccc1COC(=O)c1cnn2c1n[n+]([O-])c1cc(C(F)(F)F)ccc12
inhibition (Bos taurus): 38%

CCOC(=O)c1cnn2c1n[n+]([O-])c1cc(C(F)(F)F)ccc12
inhibition (Bos taurus): 3%

[O-][n+]1nc2c(F)cnn2c2cc(OCc3ccccc3OC(F)(F)F)ccc21
inhibition (Bos taurus): 27%

CCOC(=O)c1cnn2c1n[n+]([O-])c1ccc(C(F)(F)F)cc12
Ki [1]: 316 nM

CCOC(=O)c1cnn2c1nnc1ccc(OC(F)F)cc12
Ki [1]: 51.7 nM

[O-][n+]1nc2c(F)cnn2c2cc(Cl)ccc21
inhibition (Bos taurus): 50%

CN1C(=O)CN=C(c2ccccc2)c2cc(Cl)ccc21 [DIAZEPAM]
Time (Mus musculus [21]): 14.5 s | Time (Mus musculus [22]): 134.5 s | Ki [1]: 10 nM

O=C(OCc1cccs1)c1cnn2c1n[n+]([O-])c1cc(C(F)(F)F)ccc12
inhibition (Bos taurus): 34%

[O-][n+]1nc2c(Br)cnn2c2ccc(C(F)(F)F)cc21
inhibition (Bos taurus): 38%

[O-][n+]1nc2c(-c3ccoc3)cnn2c2cc(C(F)(F)F)ccc21
Ki [1]: 112 nM

[O-][n+]1nc2c(Br)cnn2c2cc(C(F)(F)F)ccc21
Ki [1]: 139 nM

O=C(c1cccs1)c1cnn2c1n[n+]([O-])c1ccc(C(F)(F)F)cc12
Ki [1]: 164 nM

[O-][n+]1nc2c(F)cnn2c2cc(OCc3ccncc3)ccc21
Ki [1]: 381 nM
